Experimental data as given in ChEMBL document CHEMBL3600328, “Bayesian models trained with HTS data for predicting β-haematin inhibition and in vitro antimalarial activity” (Bioorg Med Chem, 2015).

How the values were obtained:
Plasmodium falciparum = assay: Antimalarial activity against CQ-sensitive Plasmodium falciparum NF54 assessed as inhibition of parasite growth; type: functional, organism-based
[1] = Inhibition of beta-hematin formation; type: physicochemical
In short: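 NP-40 detergent-mediated β-haematin formation assay, run per an earlier-published protocol.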

Row | Compound | IC50 [1] [µM] | IC50 (Plasmodium falciparum) [µM]
1 | Nc1cc(O)c2ccccc2n1 | 85 | > 10
2 | Cc1ccc(C(=O)C2=C(O)C(=O)N(Cc3cccnc3)[C@H]2c2ccc(Cl)c(Cl)c2)o1 | 88 | > 10
3 | C=C[C@H]1CN2CC[C@@H]1C[C@@H]2Cc1ccnc2ccccc12 | 66 | 0.082

Stronger by IC50 [1], values ahead:

Row | IC50 [1] [µM] | Compound | IC50 (Plasmodium falciparum) [µM]
4 | 22 | COc1cc(-c2nc3cc([N+](=O)[O-])ccc3[nH]2)ccc1O | > 10
5 | 46 | O=C(O)c1cc(-c2ccc(-c3ccccc3)cc2)nc2ccccc12 | > 10
6 | 26 | CN(C)CCNc1cc(-c2ccc3ccccc3c2)nc2ccccc12 | 0.079
